# TIM10 inh – TIM10 yeast growth inhibition | S. cerevisiae TIM10 strain growth, BacTiter-Glo luminescence, 24 h | inhibition, % at 10 µM | actives 1.4% (n = 330,000);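 active = inhibition of 40% or more at the single tested concentration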;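 note: wild-type TIM10 isogenic control strain grown at permissive 25 °C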
# UPR CHOP act – activators of apoptotic arm of unfolded protein response (CHOP). CHO-CHOP luciferase reporter, UPR activation, luminescence; percent of tunicamycin response over DMSO baseline. activation, % at 10 µM. actives 0.34% (n = 330,000);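 active = at 10 µM dose, activation of 40% or more, normalized to positive control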;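 note: 100% = tunicamycin at 10 µg/mL and 0% = DMSO alone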
#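 assay system = CHO CHOP reporter cells | amount = 500 CHO-CHOP cells per well | buffer or medium = F12 with 10% FBS | incubation = 16-18 h cell attachment, then 6 h compound exposure, 37 °C | detection = luminescence read with Steady-Glo | read-out = percent activation relative to tunicamycin control | controls = tunicamycin high control, DMSO low control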
# XBP1 UPR activ – activators of adaptive arm of unfolded protein response (XBP1). CHO-XBP1 luciferase reporter, IRE1-XBP1 UPR activation, luminescence; percent of tunicamycin response, DMSO as zero. activation, % at 20 µM. actives 0.33% (n = 330,000);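 active = versus positive control, 20 µM dose yields 30% or more activation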;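 note: 100% = tunicamycin at 10 µg/mL and 0% = DMSO only wells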
#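 incubation = overnight seeding at 37 °C, 6 h compound treatment at 37 °C | assay system = CHO-XBP1 cells stably carrying IRE1-XBP1-driven luciferase reporter | input = 1000 cells per well | detection = luciferase luminescence | dosing = single point, 20 µM final compound, 1% DMSO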
# tim23-1 inh – inhibits growth of tim23-1 mutant yeast; actives 1.3% (n = 330,000); S. cerevisiae tim23-1 growth, BacTiter-Glo luminescence, 24 h; inhibition, % at 20 µM;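 active = growth inhibition of the mutant yeast at or above 50%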;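 note: temperature-sensitive mutant grown at 25 °C; plate controls were DMSO-treated mutant yeast for no effect and medium wells lacking yeast for full effect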
# tim10-1 inh – growth inhibitors of tim10-1 mutant yeast | S. cerevisiae tim10-1 ts strain growth, BacTiter-Glo, 24 h | actives 2.2% (n = 330,000) | inhibition, % at 20 µM;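 active = inhibition of at least 40%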;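 note: mutant grown at 25 °C; 0% = DMSO wells with yeast and 100% = wells holding no yeast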
# tim10-1 conf – confirmation of tim10-1 mutant yeast growth inhibitors. inhibition, % at 20 µM. shares compounds with tim10-1 inh. actives 56% (n = 7,400). S. cerevisiae tim10-1 ts strain growth, BacTiter-Glo, 24 h;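 active = inhibition of yeast growth at or above a set limit in either of two repeat tests at 20 µM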;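 note: tim10-1 mutant grown at permissive 25 °C to find synthetic lethal compounds; 0% = DMSO yeast wells and 100% = medium wells without yeast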
# Active calls of the source: *; . = no result given. An excerpt weighted towards active compounds, which were near 3.9% of everything screened.
SMILES,TIM10 inh,UPR CHOP act,XBP1 UPR activ,tim23-1 inh,tim10-1 inh,tim10-1 conf
COc1cccc(NC(=S)N/N=C2\CC3CCC2(C)C3(C)C)c1 (configuration not stated),35.8,4.2,4.5,17.0,41.4*,30.8*
CCOc1ccc(C(=O)/C=C/c2cc(OC)c(OC)c(OC)c2)cc1,31.9,0.9,-1.4,25.4,44.7*,28.6
COc1ccc(S(=O)(=O)N2CCCCCC2)cc1C(=O)N1CCN(c2ccccc2O)CC1,-8.3,2.5,-3.8,6.8,-12.6,.
Cc1cc(/C=N/n2cnnc2)c(C)n1-c1ccc(OCc2ccccc2F)cc1,39.4,3.6,-0.4,36.4,45.8*,-2.6
CN(CC(=O)Nc1ccc(F)c(F)c1F)C(=O)c1n[nH]c(=O)c2ccccc12,9.1,2.5,0.4,8.1,5.2,.
Cc1ccc(N=CC2=C(O)CC(C)(C)CC2=O)nc1,-3.0,-0.7,7.2,1.0,7.6,.
Cc1c(/C=N/NC(=O)CNc2ccccc2)c2ccccn2c1C(=O)c1ccccc1,10.9,3.3,2.9,28.7,40.1*,19.2
CC1CCCN(C(=O)c2ccc3ncsc3c2)C1 (configuration not stated),-1.1,0.8,1.4,7.3,13.5,.
Cc1ccc(NC(=S)NC(=O)C2CCC2)cc1C,29.2,6.6,1.2,47.6,27.0,.
Nc1cccc2c1C(=O)N(CCOc1ccccc1F)C2=O,-17.9,-1.6,-4.3,15.5,9.7,.
COc1ccc(-c2oc3cccnc3c2/C=C/c2ccc(OC)c(OC)c2)cc1,18.4,1.1,3.5,36.5,41.1*,14.2
O=C(Nc1nc(-c2cccs2)cs1)c1ccco1,12.4,4.8,7.5,22.4,24.2,.
CCCc1cc(-c2n[nH]c(=S)n2-c2cccc(C)c2)cs1,27.9,-0.1,-3.2,48.5,46.0*,39.2*
O=C(CSc1nc2ccccc2c(=O)[nH]1)Nc1ccc([N+](=O)[O-])cc1,-6.0,-1.2,-2.8,3.6,3.6,.
N/C(=N\OC(=O)c1ccc(F)cc1)c1cccc([N+](=O)[O-])c1,25.3,3.3,-4.7,28.1,47.9*,63.0*
CCc1sc(C(=O)Nc2cc(S(=O)(=O)N3CCOCC3)ccc2OC)cc1C,7.0,0.3,0.3,14.5,0.4,.
C=CC[C@H](CC(=O)OC(C)(C)C)C(=O)OC[C@H]1CCCN1C(=O)[C@@H](CC=C)CC(=O)N(CCO)Cc1ccccc1,6.8,-1.3,1.0,18.8,18.9,.
CN1CCN(c2ccccc2NC(=O)c2ccc(-c3ccc(Cl)c(Cl)c3)o2)CC1,38.3,5.9,-0.4,23.7,54.9*,37.5*
CCOC(=O)C1NN=C(C(=O)c2ccccc2)C1c1ccccc1 (configuration not stated),18.2,3.9,1.8,26.0,15.7,.
COc1cc(C(=O)N(C)CC(=O)Nc2cccc(F)c2)ccc1OCc1ccccc1,17.6,1.1,-3.9,23.0,21.5,.
CSc1ccc(/C=N/n2c(Cc3ccc(Br)cc3)n[nH]c2=S)cc1,20.3,2.2,-3.3,9.3,12.7,.
Cc1ccc(N2CC(C(=O)OCc3nnc(-c4ccccc4)o3)CC2=O)cc1 (configuration not stated),6.5,1.8,2.0,28.5,36.2,.
O=C(c1ccccc1F)N1CCN(c2ccccc2)CC1,1.4,-0.9,-2.7,20.0,13.8,.
N/C(CCS(=O)(=O)c1ccc(Cl)cc1)=N\OC(=O)c1ccccc1C(F)(F)F,33.9,3.2,-0.2,34.6,64.0*,77.8*
O=C(Cc1ccc(S(=O)(=O)N2CCOCC2)s1)Nc1ccc2c(c1)CCC2,31.2,1.8,0.3,27.4,40.7*,16.9
SMILES,TIM10 inh,UPR CHOP act,XBP1 UPR activ,tim23-1 inh,tim10-1 inh,tim10-1 conf
c1coc(C2Nc3cccc4cccc(c34)N2)c1,37.6,0.0,3.2,45.0,40.7*,35.4*
CC(=NC1CCCCC1)C1=C(O)c2ccccc2C1=O,22.0,1.9,0.4,33.7,41.4*,6.0
c1ccc(-c2cn3nc(-c4ccccc4)sc3n2)cc1,-0.2,-9.9,-7.0,-4.6,15.8,.
Cc1cccc2c(=O)c(-c3ccc4c(c3)OCO4)c(NC(=O)c3ccco3)oc12,27.5,0.5,-0.5,46.7,42.2*,7.7
Cc1ccc(NC(=O)CSCC(=O)Nc2ccccc2C(=O)NC2CC2)cc1,-2.6,-3.0,-2.2,10.8,7.7,.
COC(=O)C1CCN(C(=O)COC(=O)c2cc(-c3ccccc3)nc3ccc(OC)cc23)CC1,13.1,4.3,-1.4,38.4,19.2,.
Cc1ccnc2c1ccc1cccnc12,-14.9,-1.0,-3.8,37.9,42.1*,16.8
CCC(C(=O)N1CCN(c2ccccc2OC)CC1)c1ccccc1 (configuration not stated),1.7,-2.3,-0.7,25.7,42.3*,12.8
O=C(c1ccco1)N1CCN(C(=O)c2cn(-c3ccccc3)nc2-c2ccccc2)CC1,15.5,2.6,-0.7,17.4,27.3,.
COC(=O)c1ccc(COc2ccccc2/C=C(\C#N)C(=O)Nc2c(C)cc(C)cc2C)cc1,1.9,39.1,16.8,30.1,47.2*,13.4
CC1(C)OC(=O)N(c2ccccc2)C12C=Cc1c(ccc3ccccc13)O2 (configuration not stated),23.2,-0.1,-3.4,-9.1,42.5*,7.0
CCOC(=O)c1c(-c2ccc(C)o2)csc1NC(=S)NC(=O)N(C)C,37.3,-0.5,-0.5,41.1,55.4*,45.5*
O=S(=O)(c1ccc2c(c1)OCCO2)N1CCC(O)(c2ccc(Cl)cc2)CC1,13.3,0.9,0.1,35.1,49.5*,35.8*
COC(=O)CNC(c1ccccc1)c1cc(Br)ccc1NC(=O)CNC(=O)OCc1ccccc1 (configuration not stated),30.3,-0.5,-4.3,41.5,27.7,.
CCC1=C/C(=C/c2sc3ccccc3[n+]2CC)CC(C)(C)C1,29.7,-0.7,-5.0,37.7,41.6*,35.4*
O=C(Nc1ccc(Cl)cc1)[C@@H]1[C@@H]2C(=O)N(c3ccc(Cl)cc3Cl)C(=O)[C@@H]2[C@H]2C=CC=NN21,14.0,1.8,-0.7,30.9,44.7*,26.7
O=C(CCN1C(=O)c2ccc(Br)cc2C1=O)NC1CCCCC1,0.5,2.7,-5.6,-8.8,-16.3,.
Cc1ccc(-n2c(CNc3ccc(C)c(Cl)c3)n[nH]c2=S)cc1,37.8,-1.4,-0.4,41.6,41.0*,8.9
O=C(Nc1cccs1)NC1CCCC1,11.7,0.2,-5.1,29.2,21.3,.
COc1ccc(N2CCN(C(=O)c3cc(S(=O)(=O)N4CCCCCC4)ccc3OC)CC2)cc1,5.5,-0.7,-3.5,19.8,21.0,.
CCCC(=O)Nn1cnc2c(c1=O)C1(CCCC1)Cc1ccccc1-2,25.0,0.5,-1.6,35.2,45.3*,36.4*
COc1ccc(OC)c(-n2c(SCC(=O)Nc3cc(C)on3)nnc2-c2c[nH]c3ccccc23)c1,9.2,1.4,-0.5,20.5,52.3*,3.2

# Assay outcomes as filed in PubChem.
